Assay [1] in a line: The dissociation constant was measured as binding affinity to P-Glycoprotein C-terminal cytosolic domain using the grafit program. The method in brief:
(§1)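 Tryptophan fluorescence excited at 295 nm, emission scanned 310–380 nm and integrated after buffer Raman subtraction. Chalcone titrated in successive additions up to 20 µM. Quenching corrected for inner-filter effect using N-acetyltryptophanamide. KD and ΔFmax obtained by curve fitting.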

A short description of assay [2]: The maximal fluorescence quenching was determined using the Grafit program. The essentials:
as §1

pKd: −log10 of the molar value.

A word on the pKd: it is the negative decadic logarithm of the Kd, by convention in mol/L. Lower therefore signals a large Kd. In assay [1], `O=C(/C=C/c1ccc(I)cc1)c1c(O)cc(O)cc1O` had a negative logarithm of the Kd (pKd) of 6.60. Besides, the maximal fluorescence quenching in assay [2] is 86.6%.

As to `O=C(/C=C/c1ccccc1)c1c(O)cc(O)cc1O` [2',4',6-TRIHYDROXYCHALCONE], the maximal fluorescence quenching in assay [2] stood at 87.8%. For `O=C(/C=C/c1ccc(O)cc1)c1c(O)cc(O)cc1O` [4,2',4',6'-TETRAHYDROXYCHALCONE], the pKd in assay [1] is 5.32. Besides, the maximal fluorescence quenching in assay [2] was found to be 86.8%. In turn, `O=C(/C=C/c1ccc(Br)cc1)c1c(O)cc(O)cc1O` [4-BROMO-2',4',6'-TRIHYDROXYCHALCONE] had a pKd in assay [1] of 6.24. In addition, the maximal fluorescence quenching in assay [2] came to 88.7%. The like results for `O=C(/C=C/c1ccc(Cl)cc1)c1c(O)cc(O)cc1O` [4-CHLORO-2',4',6'-TRIHYDROXYCHALCONE] were, in that order, 5.89 and 80.1%.

`O=C(/C=C/c1ccc(F)cc1)c1c(O)cc(O)cc1O` [4-FLUORO-2',4',6'-TRIHYDROXYCHALCONE]: in assay [1], the pKd is 5.44. The same compound registered a maximal fluorescence quenching in assay [2] of 88.1%.

`COc1ccc(/C=C/C(=O)c2c(O)cc(O)cc2O)cc1` [4-METHOXYL-2',4',6'-TRIHYDROXYCHALCONE]: the negative logarithm of the Kd (pKd) in assay [1] was 5.64. Further, the maximal fluorescence quenching in assay [2] is 85.5%.
